According to ChEMBL document CHEMBL1806473, “Structure-based optimization of click-based histone deacetylase inhibitors” (Eur J Med Chem, 2011):

Key:
MOLT-4 [1] = assay: Antiproliferative activity against human MOLT4 cells by SRB assay; format: functional
Procedure, shortened: (§1)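 Tested in the NCI in vitro human tumor cell line screen, run by the National Cancer Institute. Each compound was given at five concentrations (100, 10, 1.0, 0.1 and 0.01 μM). GI50 is the drug concentration that reduces growth of treated cells to half that of control cells during drug incubation, judged from the SRB signal.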

RPMI-8226 [2] = assay: Antiproliferative activity against human RPMI8226 cells by SRB assay; format: functional; procedure, shortened: as §1
SR [3] = assay: Antiproliferative activity against human SR cells by SRB assay; format: functional
Procedure, shortened: (§2)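 Cell growth was tested in the NIH in vitro disease-oriented human tumor cell line screen, which NCI ran for these compounds. Compounds were tested at five concentrations (100, 10, 1.0, 0.1 and 0.01 μM), and growth was read by SRB signal. GI50 is the drug concentration that reduces growth of treated cells to half that of control cells during drug incubation.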

EKVX [4] = assay: Antiproliferative activity against human EKVX cells by SRB assay; format: functional; procedure, shortened: as §1
HOP-62 [5] = assay: Antiproliferative activity against human HOP62 cells by SRB assay; format: functional; procedure, shortened: as §1
NCI-H226 [6] = assay: Antiproliferative activity against human NCI-H226 cells by SRB assay; format: functional; procedure, shortened: as §1
NCI-H23 [7] = assay: Antiproliferative activity against human NCI-H23 cells by SRB assay; format: functional; procedure, shortened: as §1
NCI-H322M = assay: Antiproliferative activity against human NCI-H322M cells by SRB assay; format: functional; procedure, shortened: as §1
NCI-H460 [8] = assay: Antiproliferative activity against human NCI-H460 cells by SRB assay; format: functional; procedure, shortened: as §1
HT-29 [9] = assay: Antiproliferative activity against human HT-29 cells by SRB assay; format: functional; procedure, shortened: as §1
KM12 = assay: Antiproliferative activity against human KM12 cells by SRB assay; format: functional; procedure, shortened: as §1
SF-268 = assay: Antiproliferative activity against human SF268 cells by SRB assay; format: functional; procedure, shortened: as §1
SF-295 = assay: Antiproliferative activity against human SF295 cells by SRB assay; format: functional; procedure, shortened: as §1
SF-539 [10] = assay: Antiproliferative activity against human SF539 cells by SRB assay; format: functional; procedure, shortened: as §1
U-251 = assay: Antiproliferative activity against human U251 cells by SRB assay; format: functional; procedure, shortened: as §2
Malme-3M [11] = assay: Antiproliferative activity against human MALME-3M cells by SRB assay; format: functional; procedure, shortened: as §1
M14 [12] = assay: Antiproliferative activity against human M14 cells by SRB assay; format: functional; procedure, shortened: as §1
MDA-MB-435 = assay: Antiproliferative activity against human MDA-MB-435 cells by SRB assay; format: functional; procedure, shortened: as §1
SK-MEL-5 = assay: Antiproliferative activity against human SK-MEL-5 cells by SRB assay; format: functional; procedure, shortened: as §1
UACC-62 [13] = assay: Antiproliferative activity against human UACC62 cells by SRB assay; format: functional; procedure, shortened: as §2
IGROV-1 [14] = assay: Antiproliferative activity against human IGROV1 cells by SRB assay; format: functional; procedure, shortened: as §1
OVCAR-3 = assay: Antiproliferative activity against human OVCAR3 cells by SRB assay; format: functional; procedure, shortened: as §1
OVCAR-5 = assay: Antiproliferative activity against human OVCAR5 cells by SRB assay; format: functional; procedure, shortened: as §1
SK-OV-3 [15] = assay: Antiproliferative activity against human SKOV3 cells by SRB assay; format: functional; procedure, shortened: as §1
ACHN [16] = assay: Antiproliferative activity against human ACHN cells by SRB assay; format: functional; procedure, shortened: as §1
PC-3 = assay: Antiproliferative activity against human PC3 cells by SRB assay; format: functional; procedure, shortened: as §1
MCF7 [17] = assay: Antiproliferative activity against human MCF7 cells by SRB assay; format: functional; procedure, shortened: as §1
MDA-MB-231 = assay: Antiproliferative activity against human MDA-MB-231 cells by SRB assay; format: functional; procedure, shortened: as §1
[18] = Antiproliferative activity against human Hs 578T cells by SRB assay; format: functional; procedure, shortened: as §1
BT-549 [19] = assay: Antiproliferative activity against human BT549 cells by SRB assay; format: functional; procedure, shortened: as §1
HL-60(TB) = assay: Cytotoxicity against human HL-60(TB) cells; format: cell-based
K562 = assay: Cytotoxicity against human K562 cells; format: cell-based
MOLT-4 [20] = assay: Cytotoxicity against human MOLT4 cells; format: cell-based
RPMI-8226 [21] = assay: Cytotoxicity against human RPMI8226 cells; format: cell-based
Procedure, shortened: (§3)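 Tested in the NCI in vitro disease-oriented human tumour cell line screen, with screening performed by NCI. Growth was read by SRB signal over the drug incubation period at five concentrations: 100, 10, 1.0, 0.1 and 0.01 μM. GI50 is the concentration that reduces growth of treated cells to half that of control cells.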

SR [22] = assay: Cytotoxicity against human SR cells; format: cell-based
Procedure, shortened: (§4)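 Screened by NCI in its in vitro disease-oriented human tumour cell line panel. Compounds tested at five concentrations (100, 10, 1.0, 0.1 and 0.01 μM). Growth read by sulforhodamine B (SRB) signal. GI50 is the concentration reducing growth of treated cells to half that of control cells during the drug incubation.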

A549 = assay: Cytotoxicity against human A549 cells; format: cell-based; procedure, shortened: as §3
EKVX [23] = assay: Cytotoxicity against human EKVX cells; format: cell-based; procedure, shortened: as §3
HOP-62 [24] = assay: Cytotoxicity against human HOP62 cells; format: cell-based; procedure, shortened: as §3
NCI-H226 [25] = assay: Cytotoxicity against human NCI-H226 cells; format: cell-based
NCI-H23 [26] = assay: Cytotoxicity against human NCI-H23 cells; format: cell-based
NCI-H460 [27] = assay: Cytotoxicity against human NCI-H460 cells; format: cell-based
HCT-15 = assay: Cytotoxicity against human HCT15 cells; format: cell-based; procedure, shortened: as §3
HT-29 [28] = assay: Cytotoxicity against human HT-29 cells; format: cell-based; procedure, shortened: as §3
SF-539 [29] = assay: Cytotoxicity against human SF539 cells; format: cell-based; procedure, shortened: as §3
SNB-75 = assay: Cytotoxicity against human SNB75 cells; format: cell-based; procedure, shortened: as §4
LOX IMVI = assay: Cytotoxicity against human LOXIMVI cells; format: cell-based
Malme-3M [30] = assay: Cytotoxicity against human MALME-3M cells; format: cell-based; procedure, shortened: as §3
M14 [31] = assay: Cytotoxicity against human M14 cells; format: cell-based
UACC-62 [32] = assay: Cytotoxicity against human UACC62 cells; format: cell-based; procedure, shortened: as §4
IGROV-1 [33] = assay: Cytotoxicity against human IGROV1 cells; format: cell-based
SK-OV-3 [34] = assay: Cytotoxicity against human SKOV3 cells; format: cell-based
786-0 = assay: Cytotoxicity against human 786-0 cells; format: cell-based
ACHN [35] = assay: Cytotoxicity against human ACHN cells; format: cell-based
CAKI-1 = assay: Cytotoxicity against human Caki1 cells; format: cell-based
RXF 393 = assay: Cytotoxicity against human RXF393 cells; format: cell-based; procedure, shortened: as §3
SN12C = assay: Cytotoxicity against human SN12C cells; format: cell-based; procedure, shortened: as §4
DU-145 = assay: Cytotoxicity against human DU145 cells; format: cell-based; procedure, shortened: as §3
MCF7 [36] = assay: Cytotoxicity against human MCF7 cells; format: cell-based
[37] = Cytotoxicity against human Hs 578T cells; format: cell-based
BT-549 [38] = assay: Cytotoxicity against human BT549 cells; format: cell-based
T47D = assay: Cytotoxicity against human T47D cells; format: cell-based; procedure, shortened: as §4

## O=C(/C=C/c1ccc(CN(CCO)CCc2c[nH]c3ccccc23)cc1)NO [DACINOSTAT]
MOLT-4 [1]
  GI50: 311 nM
RPMI-8226 [2]
  GI50: 523 nM
SR [3]
  GI50: 2990 nM
EKVX [4]
  GI50: 1750 nM
HOP-62 [5]
  GI50: 502 nM
NCI-H226 [6]
  GI50: 1410 nM
NCI-H23 [7]
  GI50: 1500 nM
NCI-H322M
  GI50: 2260 nM
NCI-H460 [8]
  GI50: 700 nM
HT-29 [9]
  GI50: 566 nM
KM12
  GI50: 1040 nM
SF-268
  GI50: 1530 nM
SF-295
  GI50: 743 nM
SF-539 [10]
  GI50: 965 nM
U-251
  GI50: 773 nM
Malme-3M [11]
  GI50: 461 nM
M14 [12]
  GI50: 849 nM
MDA-MB-435
  GI50: 537 nM
SK-MEL-5
  GI50: 271 nM
UACC-62 [13]
  GI50: 379 nM
IGROV-1 [14]
  GI50: 187 nM
OVCAR-3
  GI50: 1110 nM
OVCAR-5
  GI50: 260 nM
SK-OV-3 [15]
  GI50: 524 nM
ACHN [16]
  GI50: 1100 nM
PC-3
  GI50: 1300 nM
MCF7 [17]
  GI50: 730 nM
MDA-MB-231
  GI50: 1960 nM
[18]
  GI50: 619 nM
BT-549 [19]
  GI50: 3920 nM
HL-60(TB)
  LC50: > 100000 nM
K562
  LC50: > 100000 nM
MOLT-4 [20]
  LC50: 86900 nM
RPMI-8226 [21]
  LC50: > 100000 nM
SR [22]
  LC50: > 100000 nM
A549
  LC50: 94600 nM
EKVX [23]
  LC50: > 100000 nM
HOP-62 [24]
  LC50: > 100000 nM
NCI-H226 [25]
  LC50: 20000 nM
NCI-H23 [26]
  LC50: > 100000 nM
NCI-H460 [27]
  LC50: > 100000 nM
HCT-15
  LC50: 56400 nM
HT-29 [28]
  LC50: > 100000 nM
SF-539 [29]
  LC50: 57100 nM
SNB-75
  LC50: > 100000 nM
LOX IMVI
  LC50: 6040 nM
Malme-3M [30]
  LC50: 82000 nM
M14 [31]
  LC50: 93800 nM
UACC-62 [32]
  LC50: 6390 nM
IGROV-1 [33]
  LC50: 48900 nM
SK-OV-3 [34]
  LC50: 28500 nM
786-0
  LC50: 52400 nM
ACHN [35]
  LC50: 94300 nM
CAKI-1
  LC50: 5790 nM
RXF 393
  LC50: 15300 nM
SN12C
  LC50: > 100000 nM
DU-145
  LC50: > 100000 nM
MCF7 [36]
  LC50: > 100000 nM
[37]
  LC50: > 100000 nM
BT-549 [38]
  LC50: 85600 nM
T47D
  LC50: > 100000 nM
